Test results taken from PMC3172397 (Journal of colloid and interface science, 2011).

Experiments:
Assay in all cases: intrinsic Trp fluorescence titration, Scatchard analysis
Type in all cases: binding
[1] = target: Bovine Serum albumin (BSA) (Bos taurus, UniProt P02769)
Summary of the method: (§1)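 Trp fluorescence read with 295 nm excitation and 335–360 nm emission. Fraction bound was taken from intensity relative to unbound and saturated protein. K was taken from the slope of linear Scatchard (ν/c vs ν) segments.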

[2] = target: α-chymotrypsinogen A (aCHY) (Bos taurus, UniProt P00766)
Summary of the method: as §1

ovalbumin (OVA) = target: T1, ovalbumin (OVA) (Gallus gallus, UniProt P01012)
T1 sequence (P01012 2-386): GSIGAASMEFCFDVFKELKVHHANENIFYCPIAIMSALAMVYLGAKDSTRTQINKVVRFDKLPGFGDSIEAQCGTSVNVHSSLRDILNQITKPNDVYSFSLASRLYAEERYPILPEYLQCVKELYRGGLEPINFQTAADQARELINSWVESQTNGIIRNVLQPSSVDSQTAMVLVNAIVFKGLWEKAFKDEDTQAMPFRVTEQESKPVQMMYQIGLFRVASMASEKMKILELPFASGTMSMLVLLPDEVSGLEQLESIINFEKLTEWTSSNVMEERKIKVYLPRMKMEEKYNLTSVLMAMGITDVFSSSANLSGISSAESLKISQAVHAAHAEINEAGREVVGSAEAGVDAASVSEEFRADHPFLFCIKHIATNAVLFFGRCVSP
Summary of the method: as §1

Sequence of Bovine Serum albumin (BSA) (P02769 25-607): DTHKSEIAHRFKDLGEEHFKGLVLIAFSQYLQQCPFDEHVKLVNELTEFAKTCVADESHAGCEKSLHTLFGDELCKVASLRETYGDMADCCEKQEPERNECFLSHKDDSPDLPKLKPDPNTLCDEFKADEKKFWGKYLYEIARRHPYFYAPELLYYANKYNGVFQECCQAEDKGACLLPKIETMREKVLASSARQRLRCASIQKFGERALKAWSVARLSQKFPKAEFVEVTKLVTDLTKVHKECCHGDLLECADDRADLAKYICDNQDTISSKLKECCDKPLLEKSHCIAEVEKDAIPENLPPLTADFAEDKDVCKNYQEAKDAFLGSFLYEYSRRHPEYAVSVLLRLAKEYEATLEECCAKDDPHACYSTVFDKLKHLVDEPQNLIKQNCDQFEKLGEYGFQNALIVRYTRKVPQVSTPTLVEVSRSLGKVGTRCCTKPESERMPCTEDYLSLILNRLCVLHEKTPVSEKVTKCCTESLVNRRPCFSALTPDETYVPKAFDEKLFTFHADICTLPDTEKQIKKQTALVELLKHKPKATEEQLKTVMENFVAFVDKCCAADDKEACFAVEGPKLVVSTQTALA

Kd [1] [µM]	Kd [2] [µM]	Kd (ovalbumin (OVA)) [µM]	SMILES
22.2	455	11.7	CCCCCCCCCCCCOS(=O)(=O)O [SDS]
–	498	–	C=CCCCCCCCCCOS(=O)(=O)O [SUS]
